Arrestin-AP2 inh: inhibitors of human beta-arrestin and AP2 interaction; FITC-arrestin peptide / GST-AP2 beads, flow cytometry; AP2 beta2 appendage carries R879A mutation; inhibition, % at 10 µM; 0.31% of 340,000 active; AID 504490;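 active = inhibition above a set limit, near 3 SD of compounds lacking own fluorescence, cut at about 54% in these data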;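 also: plate controls were DMSO wells for no effect and 5 µM unlabelled arrestin peptide for full effect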
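Measured by: flow cytometry, FL1 (488/535 nm); Material: AP2 appendage R879A on GSH beads; Evaluation: percent response; Timing: pre-incubation 12 min, peptide binding 1 h, room temperature; Also added: 50 nM FITC-arrestin peptide; Medium: PBS with 0.05% Tween 20 and 0.1% BSA.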
hiPSC survival: hiPSC single-cell survival enhancement; ATPlite luminescence; 100% = ROCK inhibitor wells, 0% = DMSO; survival enhancement, % at 20 µM; 0.044% of 360,000 active; AID 602274; in the data active = survival enhancement above about 18%;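 also: cells exposed to compounds for 16 hours before the ATP read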
ABCB6 inh 2: inhibitors of human ABC transporter ABCB6; Q9NP58; K562-ABCB6 porphyrin accumulation, flow cytometry, 1 h; hits give low values; fluorescence ratio to DMSO, % at 10 µM; 0.19% of 360,000 active; AID 602162;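 active = fluorescence ratio to DMSO below 75%, the collection mean minus 3 SD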;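 also: signal is porphyrin accumulated inside mitochondria; 100% equals median channel fluorescence of DMSO control wells; lower ratio means ABCB6 inhibition with less porphyrin fluorescence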
Target sequence (Q9NP58 whole entry, looked up): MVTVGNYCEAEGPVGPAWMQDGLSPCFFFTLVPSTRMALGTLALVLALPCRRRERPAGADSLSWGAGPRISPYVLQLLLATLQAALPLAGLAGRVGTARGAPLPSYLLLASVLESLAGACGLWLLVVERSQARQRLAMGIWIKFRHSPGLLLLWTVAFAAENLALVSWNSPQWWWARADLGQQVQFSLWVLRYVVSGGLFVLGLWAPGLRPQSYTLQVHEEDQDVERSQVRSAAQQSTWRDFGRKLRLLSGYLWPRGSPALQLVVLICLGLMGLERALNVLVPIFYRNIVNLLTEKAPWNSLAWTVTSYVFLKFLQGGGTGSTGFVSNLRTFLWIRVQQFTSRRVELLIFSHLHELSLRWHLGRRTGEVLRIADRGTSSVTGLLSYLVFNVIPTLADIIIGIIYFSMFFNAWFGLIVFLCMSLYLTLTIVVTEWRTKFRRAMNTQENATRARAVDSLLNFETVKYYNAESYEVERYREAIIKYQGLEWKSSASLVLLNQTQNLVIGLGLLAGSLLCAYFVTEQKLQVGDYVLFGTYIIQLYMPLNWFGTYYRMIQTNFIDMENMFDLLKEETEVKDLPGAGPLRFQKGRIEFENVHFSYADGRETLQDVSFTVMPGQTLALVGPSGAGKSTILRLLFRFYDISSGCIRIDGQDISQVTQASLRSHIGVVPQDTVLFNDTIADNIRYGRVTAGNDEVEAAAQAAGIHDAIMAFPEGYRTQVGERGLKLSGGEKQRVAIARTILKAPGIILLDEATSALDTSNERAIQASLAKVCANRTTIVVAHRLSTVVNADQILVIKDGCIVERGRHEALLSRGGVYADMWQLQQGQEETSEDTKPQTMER
PG9 Ab binder: PG9 antibody binding by small molecule. TR-FRET gp120-PG9 antibody binding. AID 624416. inhibition, % at 6.7 µM. 0.43% of 360,000 active; in the data active = inhibition above about 8.5%
Arr-AP2 CP1: inhibitors of human beta-arrestin and AP2 interaction; GST-AP2 beads, FITC arrestin peptide binding, flow cytometry; GST-fused beta2-adaptin appendage, R879A mutant; shares compounds with Arrestin-AP2 inh; inhibition, % at 10 µM; 2% of 1,300 active; AID 504908;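 active = inhibition above a set limit, roughly 3 SD of non-fluorescent compound noise, cut at about 38% in these data; inactive = inhibition at or below that limit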;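 also: loss of bead fluorescence from 50 nM FITC arrestin peptide bound to appendage; 0% = negative control wells and 100% = excess unlabelled arrestin peptide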
GST GSH counter: disrupts GST binding to glutathione beads, arrestin-AP2 artifact. shares compounds with Arrestin-AP2 inh. GST-fluorescein binding to GSH beads, fluorescence, counter-screen. inhibition, % at 10 µM. 2% of 1,300 active. AID 588338;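 active = inhibition above 50%, about 3 SD of the inhibition seen with non-fluorescent compounds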;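 also: fluorescein maleimide labelled GST captured on 4 micron glutathione beads; higher means more loss of bead fluorescence from quenching or blocked binding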
Active calls of the source: *; . = no result shown. Shown are actives, neighbours in structure and some others; about 0.89% of the full set was active somewhere.

SMILES | Arrestin-AP2 inh | hiPSC survival | ABCB6 inh 2 | PG9 Ab binder | Arr-AP2 CP1 | GST GSH counter
O=C(O)c1ccccc1NS(=O)(=O)c1ccc(NNC(=S)Nc2ccc(OC(F)F)cc2)c([N+](=O)[O-])c1 | 62* | 0 | 96 | -4 | -2 | -5
COC(=O)[C@]12C[C@H](CC(=O)N3CCCC3)C(=O)N(Cc3ccccc3)C1=C[C@H](C(C)C)O[C@@H]2C1CC1 | . | . | . | -1 | . | .
Cc1cc(-c2ccc(C(C)C)c(S(=O)(=O)N3CCC(C)CC3)c2)on1 | 58* | 0 | 102 | -1 | 7 | -7
C[C@H]1CN(S(=O)(=O)C(C)(C)C)[C@@H](CCO)/C1=C\CCO | . | . | . | -1 | . | .
C[C@H](CO)N1C[C@H](C)[C@@H](CN(C)C(=O)Nc2cccc(F)c2)OCc2cn(nn2)CCCC1=O | . | . | . | 1 | . | .
COc1cccc(CNC(=O)[C@H]2CCCN2C(=O)[C@H]2CCCN2C(=O)c2c(F)cccc2F)c1 | . | . | . | 1 | . | .
CCCCS(=O)(=O)N1CCCc2nc(-c3ccc(F)cc3)ccc21 | . | . | . | 1 | . | .
CC1(C(=O)NS(=O)(=O)c2cccc(Cl)c2)CCN1C(=O)CCc1ccc(Cl)cc1Cl (stereo not given) | . | -1 | 96 | 1 | . | .
COc1ccc(N(C(=O)c2ccco2)C(C(=O)NC2CCCCC2)c2cccs2)cc1OC (stereo not given) | 105* | 1 | 101 | 2 | 2 | -11
Cn1nc(C(=O)NC2CCCC2)c2ccccc2c1=O | 69* | 1 | 100 | 0 | 4 | 0
Cc1cc2cc(NC(=O)c3ccco3)ccc2[nH]1 | 100* | 4 | 102 | -2 | -11 | -2
CCOC(=O)C1=C(C(=O)OCC)C2N(Cc3ccc(C#N)cc3)c3ccccc3[C@@]23C[C@@H](C(=O)OC)N(S(=O)(=O)c2c(C)noc2C)C3=N1 (stereo not given in full) | . | . | . | 1 | . | .
O=c1[nH]c(-c2ccccc2)cn1C1CCN(Cc2ccc(-c3nc4ccc(Br)cc4nc3-c3ccccc3)cc2)CC1 | . | . | . | 2 | . | .
O=C(N/N=C/c1ccsc1)c1cc2ccccc2o1 | -5 | 0 | 97 | -3 | . | .
Cc1noc(C)c1S(=O)(=O)N(C)C[C@@H]1OCc2cnnn2CCCC(=O)N([C@@H](C)CO)C[C@@H]1C | . | . | . | -3 | . | .
O=C(Nc1ccc(F)c(Cl)c1)Nc1cnccn1 | 17 | 1 | 95 | 1 | . | .
O=C(NCC1COc2ccccc2O1)c1ccc(NC(=O)C(c2ccccc2)c2ccccc2)cc1 (stereo not given) | 99* | -2 | 98 | -2 | 35 | 5
CCNc1nc(NCC)n2c(SCC(=O)Nc3cccc(Cl)c3)nnc2n1 | 59* | 0 | 95 | . | -8 | 2
C=CCNc1ccc2c(c1)OC[C@H](Cc1ccccc1)NS2(=O)=O | . | . | . | -3 | . | .
CC(C)(C)c1cc(C(=O)Nc2cccnc2)cc(C(=O)Nc2cccnc2)c1 | 61* | -1 | 94 | 0 | 4 | 0
O=C(Nc1ccccc1)Oc1ccccc1N1CCOCC1 | 66* | 0 | 100 | -1 | 20 | -2
CC(C)CNC(=O)c1cc(S(=O)(=O)N2CCOCC2)ccc1N1CCCC1 | 55* | 1 | 101 | 0 | 9 | -6
Cc1ccc(NC(=O)Nc2cnccn2)cc1 | 45 | 0 | 103 | -1 | -8 | 10
Cc1cccc(C(=O)OCC(=O)c2c(N)n(CC(C)C)c(=O)n(C)c2=O)c1O | -10 | 0 | 101 | 1 | -8 | -5
Cn1c(N)c(C(=O)COC(=O)c2ccc([N+](=O)[O-])o2)c(=O)n(C)c1=O | -25 | 0 | 98 | 0 | . | .
SMILES | Arrestin-AP2 inh | hiPSC survival | ABCB6 inh 2 | PG9 Ab binder | Arr-AP2 CP1 | GST GSH counter
O=C(O)C1CC=CCC1C(=O)N1CCN(c2nc(-c3ccccc3)c3ccccc3n2)CC1 (stereo not given) | 3 | -2 | 94 | 1 | . | .
COc1ccc(C(=O)N(C)Cc2ccc(C)o2)cc1OC1CCN(C(C)=O)CC1 | 61* | 0 | 100 | -2 | 0 | -5
CCN(CC)c1ccc(CN(C(=O)c2ccco2)C2CCS(=O)(=O)C2)cc1 (stereo not given) | 0 | -1 | 100 | . | . | .
COc1cc(CC(=O)OCC(=O)N2CCN(C(=O)c3ccco3)CC2)cc(OC)c1OC | -13 | 1 | 98 | -1 | . | .
COc1ccc(CC(=O)NNC(=O)c2cc(C)oc2C)cc1OC | 65* | 0 | 103 | 0 | 7 | -5
Cn1c(/C=C/c2ccccc2)nc2ccccc2c1=O | 35 | 0 | 99 | -3 | . | .
O=C(CNC(=O)c1ccc(Br)cc1)c1ccccc1 | -7 | 0 | 101 | 0 | . | .
Cc1[nH]c2ccccc2c1CC(=O)Nc1ccc(Nc2cccnc2)c(-c2ccc(OC(F)(F)F)cc2)c1 | . | . | . | -1 | . | .
COc1cc(NC(=O)C2CCCN(S(=O)(=O)c3ccc4[nH]c(=O)ccc4c3)C2)cc(OC)c1 (stereo not given) | 32 | 1 | 100 | -2 | . | .
Cc1cc(N2CCNC[C@@H]2C)ccc1N1CCN(Cc2ccccc2)[C@H](C)C1 | . | . | . | 0 | . | .
CC(=O)CCN1CCSCCS1(=O)=O | . | . | . | -2 | . | .
Cc1ccc(C(=O)Nc2ccccc2C(=O)N2CCCC(C)C2)cc1 (stereo not given) | 56* | 0 | 95 | -2 | -1 | 1
O=C1[C@H](c2ccccc2)[C@@H](c2ccncc2)N1c1ccncc1 | . | . | . | 1 | . | .
CCc1ccccc1NC(=O)Nc1cnccn1 | 45 | 1 | 101 | -1 | -12 | -6
CCOc1ccc(C(=O)NC(=S)Nc2ccc(NC(=O)c3ccco3)c(C)c2)cc1[N+](=O)[O-] | 100* | -1 | 99 | -1 | 1 | -2
CC(=O)Nc1ccc(NC(=O)Nc2ccccc2)cc1 | 4 | -1 | 101 | -1 | . | .
Cc1cc(-c2nnc(SCC(=O)c3ccc(Cl)cc3)o2)no1 | 0 | 0 | 106 | 2 | . | .
CCc1ccc(CN(C(=O)c2ccco2)C2CCS(=O)(=O)C2)cc1 (stereo not given) | 67* | 0 | 95 | 1 | -15 | -1
CCCCOCC1CN(CCCC)S(=O)(=O)c2c(cccc2N2CCCCC2)O1 (stereo not given) | . | . | . | -1 | . | .
C[C@@H](NCCCn1cnc2c(OCc3ccccc3)ncnc21)c1cccc2ccccc12 | 62* | -4 | 101 | -1 | 1 | -4
CC(C)(C)S(=O)(=O)N1C[C@@H]2C(=C(CCO)C[C@@H]3C(=O)N(c4ccccc4)C(=O)[C@@H]32)[C@H]1CCO | . | . | . | -1 | . | .
COC(=O)[C@]12C[C@H](CC(=O)NCc3ccc(C)o3)C(=O)N(Cc3ccc4c(c3)OCO4)C1=C[C@H](COCc1ccccc1)O[C@@H]2C | . | . | . | 2 | . | .
O=C(Nc1ccc(Cl)cc1)Nc1cnccn1 | 10 | 1 | 105 | -1 | 16 | 5
COc1ccc(CCN2C(=O)CS/C2=N\NC(=O)c2ccc(C(C)(C)C)cc2)cc1OC | 62* | 2 | 98 | -3 | 5 | -1

High-throughput results as filed in PubChem.
